{"source": "ChEMBL document CHEMBL1144441", "about": "“Identification of a novel cardenolide (2''-oxovoruscharin) from Calotropis procera and the hemisynthesis of novel derivatives displaying potent in vitro antitumor activities and high in vivo tolerance: structure-activity relationship analyses” (J Med Chem, 2005)", "key": {"U373 MG": {"tested_on": "U373 MG", "assay": "Concentration required for 50% growth inhibition of human U373 cancer cell lines after 3 days of culture", "assay_type": "functional, cell-based, U-373MG ATCC", "conditions": "72 h", "method_in_brief": "(§1)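 MTT overall-growth assay on the five lines. Cells were plated for 24 h at 10 000–40 000 cells/mL, depending on cell type. Nine concentrations from 10^-9 to 10^-5 M in semilog steps were applied for 72 h. Formazan was read at 570 nm against a 630 nm reference, in sextuplicate. IC50 = concentration reducing overall growth by 50% versus untreated control.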"}, "LoVo": {"tested_on": "LoVo", "assay": "Concentration required for 50% growth inhibition of human LoVo cancer cell lines after 3 days of culture", "assay_type": "functional, cell-based", "conditions": "72 h", "method_in_brief": "as §1"}, "Mus musculus": {"tested_on": "Mus musculus", "assay": "Maximum tolerated dose after intraperitoneal administration in mouse (period of 28 days); not determined", "assay_type": "functional", "method_in_brief": "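Healthy, non-tumour-bearing B6D2F1 mice given one acute intraperitoneal dose, three mice per dose group, doses 5, 10, 20, 40, 80, 120 and 160 mg/kg. Survival and body weight followed for 28 days after injection. MTD is the highest single dose causing no deaths over the period.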"}, "A549": {"tested_on": "A549", "assay": "Concentration required for 50% growth inhibition of human A549 cancer cell lines after 3 days of culture", "assay_type": "functional, cell-based", "conditions": "A549, 72 h", "method_in_brief": "as §1"}, "HCT-15": {"tested_on": "HCT-15", "assay": "Concentration required for 50% growth inhibition of human HCT-15 cancer cell lines after 3 days of culture", "assay_type": "functional, cell-based", "conditions": "HCT-15, 72 h", "method_in_brief": "as §1"}, "[1]": {"assay": "Concentration required for 50% growth inhibition of human Hs 683 cancer cell lines after 3 days of culture", "assay_type": "functional, cell-based", "conditions": "72 h", "method_in_brief": "as §1"}}, "data": [{"smiles": "CC(=O)CCC(=O)OC[C@]12C[C@H]3OC4(O)[C@@H](O[C@H](C)C[C@@]45NC(=O)CS5)O[C@@H]3C[C@@H]1CC[C@@H]1[C@@H]2CC[C@]2(C)[C@@H](C3=CC(=O)OC3)CC[C@]12CO", "note": "(stereo partly specified)", "values": [{"measurement": "IC50", "setting": "U373 MG", "result": 3.23, "unit": "µM"}, {"measurement": "IC50", "setting": "LoVo", "result": 3, "unit": "µM"}, {"measurement": "MTD", "setting": "Mus musculus", "result": 20, "unit": "mg/kg"}, {"measurement": "IC50", "setting": "A549", "result": 0.463, "unit": "µM"}, {"measurement": "IC50", "setting": "HCT-15", "result": 3.24, "unit": "µM"}, {"measurement": "IC50", "setting": "[1]", "result": 0.758, "unit": "µM"}]}]}
